Assay results published in ChEMBL document CHEMBL1152777, “Potent non-benzoquinone ansamycin heat shock protein 90 inhibitors from genetic engineering of Streptomyces hygroscopicus” (J Med Chem, 2009).
Activity calls are given as the source filed them. The calls are words filed in the database; no cut-off is given here.

Tests used:
[1] = molecular target: T1, Heat shock protein HSP 90-alpha (Homo sapiens, UniProt P07900); test: Binding affinity to human recombinant Hsp90alpha N-terminal domain by isothermal titration calorimetry
[2] = tested on: SK-BR-3; test: Cytotoxicity against human SKBR3 cells after 72 hrs; type: functional, cell-based; settings: SK-BR-3, 72 h
Outline: (§1)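 Viability was read by CellTiter-Glo luminescent assay. Values are means of three independent determinations.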

[3] = tested on: HCT-116; test: Cytotoxicity against human HCT116 cells after 72 hrs; type: functional, cell-based; settings: HCT-116, 72 h; outline: as §1
[4] = Cytotoxicity against NQ01-deficient human MDA468 cells after 72 hrs; type: functional, cell-based; settings: MDA-MB-468, 72 h; outline: as §1
[5] = tested on: NCI-H596; test: Cytotoxicity against NQ01-deficient human NCI-H596 cells after 72 hrs; type: functional, cell-based; settings: NCI-H596, 72 h; outline: as §1
[6] = tested on: SK-OV-3; test: Cytotoxicity against human SKOV3 cells after 72 hrs; type: functional, cell-based; settings: SK-OV-3, 72 h; outline: as §1
[7] = tested on: MCF7; test: Cytotoxicity against human MCF7 cells after 72 hrs; type: functional, cell-based; settings: MCF7, 72 h; outline: as §1
[8] = tested on: Mus musculus; test: Toxicity in human COLO205 tumor bearing nu/nu mouse assessed as body weight change at 30 mg/kg, iv administered once daily for 5 days with 2 day interval for total 13 doses; type: organism-based; set-up: dose 30 mg/kg, route intravenous; settings: in vivo
[9] = tested on: Mus musculus; test: Toxicity in human COLO205 tumor bearing nu/nu mouse assessed as body weight change at 15 mg/kg, iv administered once daily for 5 days with 2 day interval for total 13 doses; type: organism-based; set-up: dose 15 mg/kg, route intravenous; settings: in vivo
[10] = tested on: COLO 205; test: Antitumor activity against human COLO205 tumor bearing mouse assessed as reduction of tumor volume at 30 mg/kg, iv administered once daily for 5 days with 2 day interval for total 13 doses; type: functional, organism-based; set-up: dose 30 mg/kg
Outline: (§2)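 COLO205 tumor-bearing mice received iv doses of vehicle or test agent (15, 30 or 90 mg/kg) daily for 5 days, then a 2-day holiday, for 13 doses in total. Groups had 10 mice each. Tumor growth was followed over the dosing period and compared with vehicle.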

[11] = molecular target: T1, Heat shock protein HSP 90-alpha; test: Binding affinity to human recombinant Hsp90alpha N-terminal domain by scintillation proximity assay
[12] = tested on: Mus musculus; test: Inhibition of HSP90 in human COLO205 tumor bearing nu/nu mouse assessed as induction of HSP70 expression at 30 mg/kg, […] after 4 hrs by ELISA; type: functional, organism-based; set-up: dose 30 mg/kg
Outline: (§3)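 COLO205 xenograft mice were given a single dose. Tumors were harvested 4 or 24 h later and tumor lysates assayed by ELISA for Hsp70 or ErbB2 protein levels. Vehicle-dosed mice served as comparison.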

[13] = tested on: Mus musculus; test: Inhibition of HSP90 in human COLO205 tumor bearing nu/nu mouse assessed as induction of HSP70 expression at 30 mg/kg, […] after 24 hrs by ELISA; type: functional, organism-based; set-up: dose 30 mg/kg; outline: as §3
[14] = tested on: Mus musculus; test: Inhibition of HSP90 in human COLO205 tumor bearing nu/nu mouse assessed as reduction of ErbB2 protein level at 30 mg/kg, […] after 4 hrs by ELISA; type: functional, organism-based; set-up: dose 30 mg/kg; outline: as §3
[15] = tested on: COLO 205; test: Antitumor activity against human COLO205 tumor bearing mouse assessed as reduction of tumor volume dosed intravenously once daily for 5 days with 2 day interval for total 13 doses; type: functional, organism-based; outline: as §2
[16] = tested on: COLO 205; test: Antitumor activity against human COLO205 tumor bearing mouse assessed as reduction of tumor volume at 15 mg/kg, iv once daily for 5 days with 2 day interval for total 13 doses; type: functional, organism-based; set-up: dose 15 mg/kg; outline: as §2
[17] = tested on: Mus musculus; test: Inhibition of HSP90 in human COLO205 tumor bearing nu/nu mouse assessed as reduction of ErbB2 protein level at 30 mg/kg, iv after 24 hrs by ELISA
[18] = tested on: MCF7; test: Cytotoxicity against human MCF7 cells after 72 hrs in presence of NQO1 inhibitor dicoumarol; type: functional, cell-based; settings: MCF7, 72 h; outline: as §1
[19] = tested on: SK-BR-3; test: Cytotoxicity against human SKBR3 cells after 72 hrs in presence of NQO1 inhibitor dicoumarol; type: functional, cell-based; settings: SK-BR-3, 72 h; outline: as §1
[20] = tested on: COLO 205; test: Antitumor activity against human COLO205 tumor bearing mouse assessed as reduction of tumor volume at 90 mg/kg, iv administered once daily for 5 days with 2 day interval for total 13 doses; type: functional, organism-based; set-up: dose 90 mg/kg; outline: as §2

| SMILES | Kd [1] | IC50 [2] | IC50 [3] | IC50 [4] | IC50 [5] | IC50 [6] | IC50 [7] | Activity [8] | Activity [9] | Activity [10] | Kd [11] | Activity [12] | Activity [13] | Activity [14] | Activity [15] | Activity [16] | Activity [17] | IC50 [18] | IC50 [19] | Activity [20] |
| --- | --- | --- | --- | --- | --- | --- | --- | --- | --- | --- | --- | --- | --- | --- | --- | --- | --- | --- | --- | --- |
| CO[C@H]1/C=C\C=C(/C)C(=O)Nc2ccc(O)c(c2)C[C@@H](C)C[C@H](OC)[C@H](O)[C@@H](C)/C=C(\C)[C@@H]1OC(N)=O | 2.5 nM | 83 nM | 179 nM | 160 nM | 325 nM | – | – | – | – | – | – | – | – | – | – | – | – | – | – | – |
| CO[C@H]1C[C@H](C)Cc2cccc(c2)NC(=O)/C(C)=C/CC[C@H](OC)[C@@H](OC(N)=O)/C(C)=C/[C@H](C)[C@H]1O | 5.4 nM | 96 nM | 240 nM | 190 nM | 390 nM | 320 nM | 139 nM | – | – | – | – | – | – | – | – | – | – | – | – | – |
| CO[C@H]1C[C@H](C)Cc2cc(cc(Cl)c2O)NC(=O)/C(C)=C/CC[C@H](OC)[C@@H](OC(N)=O)/C(C)=C/[C@H](C)[C@H]1O | – | – | 120 nM | 89 nM | – | 141 nM | – | Non-toxic | Non-toxic | Active | 50 nM | Active | Active | Active | Dose-dependent effect | Active | Active | – | – | – |
| CO[C@H]1/C=C\C=C(/C)C(=O)Nc2cc(Cl)c(O)c(c2O)C[C@@H](C)C[C@H](OC)[C@H](O)[C@@H](C)/C=C(\C)[C@@H]1OC(N)=O | – | 394 nM | 422 nM | 443 nM | 710 nM | 350 nM | 330 nM | – | – | – | – | – | – | – | – | – | – | – | – | – |
| CO[C@H]1C[C@H](C)Cc2cc(ccc2O)NC(=O)/C(C)=C/CC[C@H](OC)[C@@H](OC(N)=O)/C(C)=C/[C@H](C)[C@H]1O | 0.8 nM | 835 nM | 1050 nM | 420 nM | 1200 nM | – | 610 nM | – | – | – | – | – | – | – | – | – | – | – | – | – |
| C=CCNC1=C2C[C@@H](C)C[C@H](OC)[C@H](O)[C@@H](C)/C=C(\C)[C@H](OC(N)=O)[C@@H](OC)/C=C\C=C(/C)C(=O)NC(=CC1=O)C2=O [TANESPIMYCIN] | – | 44 nM | 202 nM | 1500 nM | 1600 nM | 240 nM | 58 nM | – | – | – | – | – | – | – | – | Active | – | 662 nM | 410 nM | Active |
| CO[C@H]1/C=C\C=C(/C)C(=O)NC2=CC(=O)C(NCCN(C)C)=C(C[C@@H](C)C[C@H](OC)[C@H](O)[C@@H](C)/C=C(\C)[C@@H]1OC(N)=O)C2=O [ALVESPIMYCIN] | – | 58 nM | 57 nM | 1600 nM | 1100 nM | 122 nM | 71 nM | – | – | – | – | – | – | – | – | – | – | 862 nM | 230 nM | – |
